The record followed here is ChEMBL document CHEMBL2346625 (Bioorg Med Chem, 2013).

The subject of one data set is Streptococcus pyogenes. Put plainly: Growth inhibition of Streptococcus pyogenes UMAA2616 at 50 uM relative to control. The format is organism-based. Particulars: in vitro. Summed up: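 Diluted 1:1000 into THY containing compound at 50 μM in 0.1% DMSO and grown in triplicate at 37 °C to OD600 ≈ 1.0. Growth given as OD600 test/DMSO control; mean of at least three experiments ± SD.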

For data set [1], the system named is Liver. Put plainly: (§1) Half life in mouse liver microsomes at 0.5 to 1 uM by LC-MS/MS analysis. The following applies: microsomes, 1 µM. In kind it is ADME, Microsome. For orientation: Liver microsomes are vesicles of endoplasmic reticulum, rich in cytochrome P450 enzymes.
Data set [2] can be described thus: Kinetic solubility of the compound in aqueous Todd Hewitt bacterial media at 0.87 to 99 uM by UV/Vis spectrophotometry. In kind it is physicochemical. Particulars: read-out: Kinetic_solubility. Summed up:
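10 mM DMSO stocks serially diluted in DMSO, then added 1:100 to Todd-Hewitt broth at 37 °C, giving final 0.87–99 μM. Plate shaken, incubated 5 min at 37 °C, and OD600 read (n = 3). Solubility taken as the midpoint between the first concentration with OD600 ≥ 0.005 AU above background and the preceding concentration, ± half the interval.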

Data set [3] concerns Liver. Put plainly: Metabolic stability in mouse liver microsomes assessed as oxidation of compound. In kind it is ADME, Microsome.
A further data set concerns the target T1, Streptokinase (Streptococcus pyogenes, UniProt P96471).
T1 sequence (P96471 whole entry): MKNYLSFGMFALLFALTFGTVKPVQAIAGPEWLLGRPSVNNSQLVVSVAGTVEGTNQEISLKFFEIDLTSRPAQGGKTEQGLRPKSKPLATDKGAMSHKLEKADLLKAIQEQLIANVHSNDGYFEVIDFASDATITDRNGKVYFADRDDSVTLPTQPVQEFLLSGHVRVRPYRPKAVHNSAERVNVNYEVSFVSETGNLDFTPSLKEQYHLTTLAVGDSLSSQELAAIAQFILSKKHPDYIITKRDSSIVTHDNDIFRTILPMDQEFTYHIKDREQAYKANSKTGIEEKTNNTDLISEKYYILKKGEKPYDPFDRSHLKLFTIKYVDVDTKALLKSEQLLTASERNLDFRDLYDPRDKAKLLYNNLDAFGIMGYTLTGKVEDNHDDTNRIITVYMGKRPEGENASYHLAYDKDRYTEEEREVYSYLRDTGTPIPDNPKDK

Data set [4] in a line: Kinetic solubility of the compound in phosphate-buffered saline at 0.87 to 99 uM by UV/Vis spectrophotometry. The format is physicochemical. A digest of the protocol: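 10 mM DMSO stocks serially diluted in DMSO, then added 1:100 to PBS at 37 °C, giving final 0.87–99 μM. Plate shaken, incubated 5 min at 37 °C, and OD600 read (n = 3). Solubility taken as the midpoint between the first concentration with OD600 ≥ 0.005 AU above background and the preceding concentration, ± half the interval.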

Data set [5] in a line: as §1. In kind it is ADME, Microsome. The following applies: liver microsomes.
Data set [6] concerns the target T2, Streptokinase (Streptococcus pyogenes) (UniProt P96471).
T2 sequence (whole entry): T1 sequence (P96471 whole entry)
Put plainly: Inhibition of Streptococcus pyogenes UMAA2616 streptokinase assessed as cleavage of S-2403 to colored product p-nitroaniline at 5 uM after 2 hrs relative to control. A digest of the protocol:
(§2)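 UMAA2616 grown in THY (0.1% DMSO, compound at 5 or 50 μM) at 37 °C to OD600 ≈ 1.0, then centrifuged. Supernatant mixed with PBS, human plasma and S-2403 plasmin substrate and incubated 2 h at 37 °C; A405 read. Activity came from a DMSO-culture standard curve, was corrected for growth by OD600 and expressed as test/control. Mean of at least three experiments ± SD.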

The target in data set [7] is T2, Streptokinase (Streptococcus pyogenes). The data set can be described thus: Inhibition of Streptococcus pyogenes UMAA2616 streptokinase assessed as cleavage of S-2403 to colored product p-nitroaniline at 50 uM after 2 hrs relative to control. A digest of the protocol: as §2

In brackets after ≈: the same amount, converted by molar mass. Bounds are passed on as bounds.

For `C=CCn1c(SCC(=O)OCC)nc2c(c1=O)C(C)(C)Cc1ccccc1-2`, the T/C in the data set with Streptococcus pyogenes is listed as 1.01.

Compound `C=CCn1c(SC)nc2c(c1=O)C1(CCCCC1)Cc1ccccc1-2` yielded a t1/2 with Liver [1] of 13.5 min. Moreover, the solubility kinetic in data set [2] came to 22 µM (≈ 7.76 µg/mL).

In the data set on Streptococcus pyogenes, `C=CCn1c(SCC)nc2c(c1=O)C(C)(C)Cc1cc(OCCCC)ccc1-2` yielded a T/C of 0.87.

For the compound `C=CCn1c(SCCN(C)C)nc2c(c1=O)C1(CCCCC1)Cc1ccccc1-2`, in the data set with Streptococcus pyogenes, the T/C is 0.88.

Regarding `C=CCn1c(SCc2ccc(NC(C)=O)cc2)nc2c(c1=O)C1(CCCCC1)Cc1ccccc1-2`, the T/C in the data set with Streptococcus pyogenes is 0.96.

The compound `C=CCn1c(SCC)nc2c(c1=O)C(C)(C)Cc1cc(OCCCCCCC)ccc1-2` gave a T/C in the data set on Streptococcus pyogenes of 1.05.

Compound `C=CCn1c(SCc2ccccn2)nc2c(c1=O)C(C)(C)Cc1ccccc1-2` returned a T/C in the data set on Streptococcus pyogenes of 1.05.

`C=CCn1c(SCCOC)nc2c(c1=O)C(C)(C)Cc1ccccc1-2` returned a t1/2 with Liver [1] of 1.7 min. Also, the solubility kinetic in [2] turned out to be 22.5 µM (≈ 8.02 µg/mL).

`CCn1c(SCc2ccccc2)nc2c(c1=O)C1(CCCC1)Cc1ccccc1-2` registered a T/C in the data set on Streptococcus pyogenes of 1.07.

Turning to `C=CCn1c(SCc2ccccc2)nc2c(c1=O)C(C)(C)Cc1ccccc1-2`, in data set [2], the solubility kinetic came out at 9 µM (≈ 3.5 µg/mL).

`CCn1c(SCCOC)nc2c(c1=O)C(C)(C)Cc1ccccc1-2` returned a t1/2 in the data set on Liver [1] of 0.8 min. This compound gave a T/C in the data set with Streptococcus pyogenes of 0.39.

Turning to `C=CCn1c(SCCO)nc2c(c1=O)C(C)(C)Cc1ccccc1-2`, the T/C in the data set with Streptococcus pyogenes is 0.06.

On to `C=CCn1c(NCC)nc2c(c1=O)C(C)(C)Cc1cc(CC(=O)OCC)ccc1-2`, for which, in the data set with Streptococcus pyogenes, the T/C is given as 1.02.

In the data set with Streptococcus pyogenes, `C=CCn1c(SCCOC)nc2c(c1=O)C(C)(C)Cc1cc(C(=O)NCCc3c[nH]cn3)ccc1-2` showed a T/C of 0.99.

Take `C=CCn1c(SCCOC)nc2c(c1=O)C1(CCCCC1)Cc1ccccc1-2`: the t1/2 with Liver [1] came to 6.4 min. Besides, the Stability result in the data set on Liver [3] is given as “Stable”. The solubility kinetic in data set [2] is 9 µM (≈ 3.57 µg/mL). The T/C with Streptococcus pyogenes turned out to be 0.99.

Take `C=CCn1c(NCC)nc2c(c1=O)C1(CCCCC1)Cc1ccccc1-2`: the solubility kinetic in data set [2] was 9 µM (≈ 3.15 µg/mL). Moreover, in the data set with Streptococcus pyogenes, the T/C is listed as 0.32.

Regarding `C=CCn1c(OCC)nc2c(c1=O)C1(CCCCC1)Cc1ccccc1-2`, the solubility kinetic in [2] was 14.5 µM (≈ 5.08 µg/mL). The T/C in the data set on Streptococcus pyogenes came to 1.02.

As for `C=CCn1c(SCC)nc2c(c1=O)C(C)(C)Cc1ccc(OCCOC)cc1-2`, the T/C with Streptococcus pyogenes was 1.02.

`C=CCn1c(OCC)nc2c(c1=O)C(C)(C)Cc1ccccc1-2` yielded a t1/2 in the data set with Liver [1] of 0.9 min. This compound showed a T/C in the data set with Streptococcus pyogenes of 0.5.

For orientation: IC50 means the concentration that gives 50% inhibition. As for `C=CCn1c(SCCCC)nc2c(c1=O)C1(CCCCC1)Cc1ccccc1-2` [CCG-2979], the t1/2 in the data set with Liver [1] is reported as 37.2 min. Moreover, the IC50 against Streptokinase was > 50 µM. The solubility kinetic in data set [2] is 9 µM (≈ 3.55 µg/mL); in [4], 2 µM (≈ 0.789 µg/mL). Moreover, the T/C in the data set with Streptococcus pyogenes is 0.95.

In turn, `C=CCn1c(SCC#N)nc2c(c1=O)C(C)(C)Cc1ccccc1-2` showed a t1/2 with Liver [1] of 20.6 min. The solubility kinetic in [2] worked out at 34.5 µM (≈ 11.6 µg/mL); in data set [4], 3 µM (≈ 1.01 µg/mL). For the same compound, the T/C with Streptococcus pyogenes was 1.

In the case of `C=CCn1c(SCC)nc2c(c1=O)C(C)(C)Cc1cc(OCCc3ccccc3)ccc1-2`, the T/C with Streptococcus pyogenes stood at 1.01.

As for `C=CCn1c(SCC(N)=O)nc2c(c1=O)C(C)(C)Cc1ccccc1-2`, the t1/2 with Liver [1] is on record as < 2 min. In the data set on Streptococcus pyogenes, this compound displayed a T/C of 1.

Regarding `C=CCn1c(SCc2ccc(OC)cc2)nc2c(c1=O)C1(CCCCC1)Cc1ccccc1-2`, the T/C with Streptococcus pyogenes is 1.05.

As to `C=CCn1c(SCC)nc2c(c1=O)C(C)(C)Cc1cc(OCCOC)ccc1-2`, the T/C in the data set with Streptococcus pyogenes stood at 0.85.

`C=CCn1c(SCCOC)nc2c(c1=O)C(C)(C)Cc1cc(C(=O)NCc3ccccc3)ccc1-2` yielded a T/C in the data set with Streptococcus pyogenes of 1.07.

As a reminder, the half-life is the time needed for the level to fall by half in the phase considered. In data set [5], `CCSc1nc2c(c(=O)n1CC(F)(F)F)C(C)(C)Cc1ccc(OC)cc1-2` gave a half-life of 3 min. In the data set on Streptococcus pyogenes, this compound gave a T/C of 1.01.

In [5], `COCCSc1nc2c(c(=O)n1CCc1ccc(OC)cc1)C(C)(C)Cc1ccccc1-2` had a half-life of 9.4 min. The T/C is 0.71 in [6], 0.61 in data set [7] and 0.97 with Streptococcus pyogenes.

For `C=CCn1c(SCCOC)nc2c(c1=O)C(C)(C)Cc1cc(C(=O)O)ccc1-2`, the T/C in the data set with Streptococcus pyogenes was found to be 0.86.

`C=CCn1c(SCc2ccccc2)nc2c(c1=O)C1(CCCCC1)Cc1ccccc1-2` [CCG-102487]: the t1/2 in the data set on Liver [1] is 0.6 min. In addition, on Streptokinase, the IC50 is > 50 µM. The solubility kinetic in [2] was determined as 9 µM (≈ 3.86 µg/mL). For the same compound, the T/C with Streptococcus pyogenes was 0.96.

Take `C=CCn1c(NCC)nc2c(c1=O)C(C)(C)Cc1ccccc1-2`: in the data set on Liver [1], the t1/2 is recorded as 1.1 min. Besides, the T/C in the data set with Streptococcus pyogenes is 0.06.
